One data set has as its system Spinacia oleracea. The experiment in a line: Inhibition of photosynthetic electron transport in Spinacia oleracea (spinach) chloroplasts assessed as decrease in oxygen evolution measured after irradiated with 250 W halogen lamp by herbicidal assay in presence of electron acceptor 2,6-dichlorophenol-indophenol. Particulars: L., light or radiation study. Format: functional. In a few lines: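 Spinach chloroplasts in phosphate buffer (0.02 mol·L-1, pH 7.2) with sucrose 0.4 mol·L-1, MgCl2 0.005 mol·L-1, NaCl 0.015 mol·L-1; chlorophyll 30 mg/L. DCPIP photoreduction followed under ~100 W/m2 halogen light through 4 cm water filter, 22 °C. Compounds in DMSO (up to 4%). IC50 = molar concentration giving 50% drop in oxygen evolution versus untreated control.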

A further data set concerns Chlorella vulgaris. The experiment in a line: Antialgal activity in green algae Chlorella vulgaris assessed as reduction of chlorophyll content. Format: functional, organism-based. The method in brief:
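Algal suspensions (initial Chl 0.01 mg·L-1) grown 7 days, 16 h light/8 h dark, PAR 80 μmol/m2∙s, pH 7.2, with compound at 0.83–100 μmol·L-1 (DMSO ≤0.25%, same in controls). Chl extracted into methanol, read spectrophotometrically. IC50 = concentration halving chlorophyll versus control, or % of control ± S.D.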

Data set [1] is described as follows: Lipophilicity, log P of the compound. Format: physicochemical. Particulars: octanol/water.
[2] abbreviates: Chlorella vulgaris, read-out: IC50.

Turning to `Cc1ccc(NC(=O)c2cncc(Cl)n2)cc1I`, the IC50 – broadly, the concentration that gives 50% inhibition – in the data set with Spinacia oleracea was 51 µM; in the data set on Chlorella vulgaris it was “ND(Insoluble)”. In addition, in data set [1], the logP (usually a log measure of how a compound divides between an organic and an aqueous phase) turned out to be 3.33.
With `Cc1cc(NC(=O)c2cnc(C(C)(C)C)cn2)ccc1Cl`, the concentration for half-maximal inhibition (IC50) with Spinacia oleracea came out at 190 µM; in the data set with Chlorella vulgaris (setting [2]), 44 µM. Besides, the lipophilicity (logP) in data set [1] is 3.76.
For `CC(C)(C)c1ncc(C(=O)Nc2ccccc2F)nc1Cl` the same measures were 69 µM, 89 µM and 3.78.
In the case of `CC(C)(C)c1ncc(C(=O)Nc2ccc(C(F)(F)F)cc2)nc1Cl`, the IC50 is 184 µM in the data set with Spinacia oleracea and “ND(Insoluble)” in the data set on Chlorella vulgaris. The same compound came in with a log partition coefficient (logP) in data set [1] of 4.54.
`Cc1cc(NC(=O)c2cncc(Cl)n2)ccc1Cl`: the IC50 was 595 µM with Spinacia oleracea and 80 µM in the data set with Chlorella vulgaris (setting [2]). For the same compound, the log partition coefficient (logP) in data set [1] is 2.53.
`CN(C)C(=O)Nc1ccc(Cl)c(Cl)c1` [DCMU] had a logP in data set [1] of 2.76.

(Values after ChEMBL document CHEMBL3045328, “Substituted N-phenylpyrazine-2-carboxamides, their synthesis and evaluation as herbicides and abiotic elicitors” (Molecules, 2007).)
